According to ChEMBL document CHEMBL4765437, “Design, synthesis and biological evaluation of pyrazolo[3,4-d]pyrimidine-based protein kinase D inhibitors” (Eur J Med Chem, 2020):
Active and inactive are the calls of the source. No cut-off for these calls is given here.

Legend:
[1] = Antiproliferative activity against human DND41 cells assessed as reduction in cell viability incubated for 72 hrs by IncuCyte live-cell automated imaging analysis; conditions: DND41, 72 h
HCT-116 = assay: Antiproliferative activity against human HCT-116 cells assessed as reduction in cell viability incubated for 72 hrs by IncuCyte live-cell automated imaging analysis; conditions: HCT-116, 72 h
CAPAN-1 = assay: Antiproliferative activity against human CAPAN-1 cells assessed as reduction in cell viability incubated for 72 hrs by IncuCyte live-cell automated imaging analysis; conditions: CAPAN-1, 72 h
Z-138 = assay: Antiproliferative activity against human Z138 cells assessed as reduction in cell viability incubated for 72 hrs by IncuCyte live-cell automated imaging analysis; conditions: Z-138, 72 h
K562 = assay: Antiproliferative activity against human K562 cells assessed as reduction in cell viability incubated for 72 hrs by IncuCyte live-cell automated imaging analysis; conditions: K562, 72 h
HL-60 = assay: Antiproliferative activity against human HL-60 cells assessed as reduction in cell viability incubated for 72 hrs by IncuCyte live-cell automated imaging analysis; conditions: HL-60, 72 h
NCI-H460 = assay: Antiproliferative activity against human NCI-H460 cells assessed as reduction in cell viability incubated for 72 hrs by IncuCyte live-cell automated imaging analysis; conditions: NCI-H460, 72 h
[2] = target: T1, Serine/threonine-protein kinase D1 (Homo sapiens, UniProt Q15139); assay: Inhibition of recombinant FLAG-tagged PKD1 (unknown origin) expressed in HEK293T cells using Syntide-2 as substrate measured after 15 mins by ADP-Glo assay
T1 sequence (Q15139 whole entry): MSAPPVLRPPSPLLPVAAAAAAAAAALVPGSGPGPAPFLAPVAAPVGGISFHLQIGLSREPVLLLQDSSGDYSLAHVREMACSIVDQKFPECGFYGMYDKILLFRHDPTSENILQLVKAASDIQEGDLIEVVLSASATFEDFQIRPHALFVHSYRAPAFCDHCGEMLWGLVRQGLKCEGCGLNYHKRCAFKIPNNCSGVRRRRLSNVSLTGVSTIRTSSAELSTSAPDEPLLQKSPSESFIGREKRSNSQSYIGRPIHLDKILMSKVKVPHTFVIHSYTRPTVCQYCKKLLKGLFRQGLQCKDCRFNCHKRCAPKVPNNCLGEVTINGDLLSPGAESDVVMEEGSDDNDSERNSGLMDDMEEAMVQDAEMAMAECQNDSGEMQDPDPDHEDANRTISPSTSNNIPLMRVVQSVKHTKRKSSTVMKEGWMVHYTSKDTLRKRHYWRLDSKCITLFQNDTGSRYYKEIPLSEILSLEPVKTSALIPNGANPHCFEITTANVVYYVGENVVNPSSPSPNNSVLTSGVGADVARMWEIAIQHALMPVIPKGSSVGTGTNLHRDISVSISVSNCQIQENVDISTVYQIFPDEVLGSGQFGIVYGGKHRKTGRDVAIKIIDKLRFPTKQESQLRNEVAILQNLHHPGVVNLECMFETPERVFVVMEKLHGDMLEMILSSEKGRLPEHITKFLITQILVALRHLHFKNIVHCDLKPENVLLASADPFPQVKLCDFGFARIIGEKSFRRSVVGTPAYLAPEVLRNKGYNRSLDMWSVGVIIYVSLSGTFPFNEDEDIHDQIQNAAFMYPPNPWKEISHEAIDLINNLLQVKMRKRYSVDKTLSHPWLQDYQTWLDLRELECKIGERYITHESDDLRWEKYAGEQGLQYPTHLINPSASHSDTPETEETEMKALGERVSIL

[3] = target: T2, Serine/threonine-protein kinase D2 (Homo sapiens, UniProt Q9BZL6); assay: Inhibition of recombinant FLAG-tagged PKD2 (unknown origin) expressed in HEK293T cells using Syntide-2 as substrate measured after 15 mins by ADP-Glo assay
T2 sequence (Q9BZL6 whole entry): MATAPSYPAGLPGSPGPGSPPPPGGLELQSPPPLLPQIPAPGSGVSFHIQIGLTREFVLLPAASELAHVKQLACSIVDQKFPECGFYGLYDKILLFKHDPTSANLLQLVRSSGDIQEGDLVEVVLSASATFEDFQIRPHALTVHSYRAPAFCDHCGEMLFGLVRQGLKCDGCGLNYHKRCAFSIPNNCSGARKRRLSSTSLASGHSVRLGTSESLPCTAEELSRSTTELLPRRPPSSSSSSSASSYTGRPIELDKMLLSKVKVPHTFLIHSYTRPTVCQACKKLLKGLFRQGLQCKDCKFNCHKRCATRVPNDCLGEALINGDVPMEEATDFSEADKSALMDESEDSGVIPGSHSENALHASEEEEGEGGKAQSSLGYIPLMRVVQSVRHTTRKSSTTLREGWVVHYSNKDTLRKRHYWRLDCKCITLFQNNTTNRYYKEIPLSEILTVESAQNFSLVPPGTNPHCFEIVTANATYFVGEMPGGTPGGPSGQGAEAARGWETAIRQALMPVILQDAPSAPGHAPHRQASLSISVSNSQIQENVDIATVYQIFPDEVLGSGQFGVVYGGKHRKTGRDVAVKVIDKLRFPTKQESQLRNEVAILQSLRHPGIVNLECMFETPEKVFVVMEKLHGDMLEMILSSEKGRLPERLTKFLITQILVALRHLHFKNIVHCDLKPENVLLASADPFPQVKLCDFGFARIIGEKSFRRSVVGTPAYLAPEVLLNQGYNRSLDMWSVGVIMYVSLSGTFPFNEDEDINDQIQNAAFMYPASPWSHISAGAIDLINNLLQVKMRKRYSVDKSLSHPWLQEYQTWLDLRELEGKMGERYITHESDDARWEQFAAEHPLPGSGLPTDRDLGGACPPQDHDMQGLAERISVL

LN-229 = assay: Antiproliferative activity against human LN-229 cells assessed as reduction in cell viability incubated for 72 hrs by IncuCyte live-cell automated imaging analysis; conditions: LN-229, 72 h
PANC-1 [4] = assay: Antiproliferative activity against human PANC-1 cells assessed as reduction in cell proliferation at 5 uM measured after 48 to 144 hrs by MTT assay; format: functional, cell-based; conditions: time 48-144 hrs
Summary of the method: (§1)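 PANC-1 cells at 2000 cells/well, attached 4 h, then given compound at 5 µM or 0.25% DMSO vehicle. Grown 0, 48, 96 or 144 h, then MTT at 0.5 mg/mL final for 3 h, lysis in DMSO, absorbance at 550 nm. Four experiments (n=4), mean and SEM; two-way ANOVA with Dunnett's test against DMSO.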

[5] = target: T3, Serine/threonine-protein kinase D3 (Homo sapiens, UniProt O94806); assay: Inhibition of recombinant FLAG-tagged PKD3 (unknown origin) expressed in HEK293T cells using Syntide-2 as substrate measured after 15 mins by ADP-Glo assay
T3 sequence (O94806 whole entry): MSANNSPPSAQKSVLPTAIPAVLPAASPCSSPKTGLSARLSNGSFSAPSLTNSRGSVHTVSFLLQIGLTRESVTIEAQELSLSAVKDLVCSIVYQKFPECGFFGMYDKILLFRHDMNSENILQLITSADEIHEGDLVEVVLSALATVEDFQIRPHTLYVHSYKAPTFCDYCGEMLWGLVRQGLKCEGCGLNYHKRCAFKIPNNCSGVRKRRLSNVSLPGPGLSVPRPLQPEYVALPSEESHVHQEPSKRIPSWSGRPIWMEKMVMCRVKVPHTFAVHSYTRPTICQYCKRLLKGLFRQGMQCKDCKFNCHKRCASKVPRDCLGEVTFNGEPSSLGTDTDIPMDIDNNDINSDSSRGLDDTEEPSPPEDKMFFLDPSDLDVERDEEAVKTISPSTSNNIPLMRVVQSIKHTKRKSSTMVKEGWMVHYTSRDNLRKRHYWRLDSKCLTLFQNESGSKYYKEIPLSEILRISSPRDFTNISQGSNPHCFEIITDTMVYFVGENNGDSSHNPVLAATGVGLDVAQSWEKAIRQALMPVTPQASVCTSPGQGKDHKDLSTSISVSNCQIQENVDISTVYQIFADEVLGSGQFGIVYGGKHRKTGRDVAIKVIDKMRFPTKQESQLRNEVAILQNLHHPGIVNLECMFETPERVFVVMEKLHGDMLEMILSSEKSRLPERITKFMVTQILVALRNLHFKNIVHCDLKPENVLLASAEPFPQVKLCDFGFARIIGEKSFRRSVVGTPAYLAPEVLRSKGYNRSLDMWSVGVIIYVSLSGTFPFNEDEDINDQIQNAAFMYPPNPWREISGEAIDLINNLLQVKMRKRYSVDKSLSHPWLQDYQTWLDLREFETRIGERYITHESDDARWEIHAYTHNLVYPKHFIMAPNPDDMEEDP

PANC-1 [6] = assay: Antiproliferative activity against human PANC-1 cells assessed as reduction in cell proliferation at 5 uM measured after 96 to 144 hrs by MTT assay; format: functional, cell-based; conditions: time 96-144 hrs; summary of the method: as §1
[7] = target: Calcium/calmodulin-dependent protein kinase type II subunit alpha (Homo sapiens) (UniProt Q9UQM7); assay: Inhibition of recombinant human full-length N-terminal GST-fused CaMK2alpha (1 to 478 residues) expressed in baculovirus expression system at 1 to 10 uM using Syntide-2 peptide as substrate measured after 10 mins by [gamma-32P]ATP by scintillation counting method; conditions: dose 1-10 µM
Summary of the method: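 Radiometric kinase assay in 40 µL: 50 mM Tris-HCl pH 7.4, 10 mM MgCl2, 2 mM CaCl2, calmodulin, 50 ng CAMKIIα, 2 µg Syntide-2 substrate, 25 µM ATP plus 2 µCi [γ-32P]ATP, with compounds at the indicated concentrations.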

[8] = target: Protein kinase C delta type (Homo sapiens) (UniProt Q05655); assay: Inhibition of recombinant human full-length N-terminal GST-fused PKCdelta (1 to 676 residues) expressed in baculovirus expression system at 1 to 10 uM using MARCKS peptide as substrate measured after 10 mins by [gamma-32P]ATP by scintillation counting method; conditions: dose 1-10 µM
Summary of the method: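 Radiometric PKCδ assay: 50 mM Tris-HCl pH 7.4, 10 mM MgCl2, 4 µL phosphatidylserine/PDBu vesicle stock (dried lipids resuspended in 50 mM Tris pH 7.4 and sonicated), 50 ng PKCδ, 5 µg MARCKS peptide substrate, 25 µM ATP plus 2 µCi [γ-32P]ATP.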

Protein kinase C delta type (Homo sapiens), sequence (Q05655 whole entry, looked up, the tested form may be a part): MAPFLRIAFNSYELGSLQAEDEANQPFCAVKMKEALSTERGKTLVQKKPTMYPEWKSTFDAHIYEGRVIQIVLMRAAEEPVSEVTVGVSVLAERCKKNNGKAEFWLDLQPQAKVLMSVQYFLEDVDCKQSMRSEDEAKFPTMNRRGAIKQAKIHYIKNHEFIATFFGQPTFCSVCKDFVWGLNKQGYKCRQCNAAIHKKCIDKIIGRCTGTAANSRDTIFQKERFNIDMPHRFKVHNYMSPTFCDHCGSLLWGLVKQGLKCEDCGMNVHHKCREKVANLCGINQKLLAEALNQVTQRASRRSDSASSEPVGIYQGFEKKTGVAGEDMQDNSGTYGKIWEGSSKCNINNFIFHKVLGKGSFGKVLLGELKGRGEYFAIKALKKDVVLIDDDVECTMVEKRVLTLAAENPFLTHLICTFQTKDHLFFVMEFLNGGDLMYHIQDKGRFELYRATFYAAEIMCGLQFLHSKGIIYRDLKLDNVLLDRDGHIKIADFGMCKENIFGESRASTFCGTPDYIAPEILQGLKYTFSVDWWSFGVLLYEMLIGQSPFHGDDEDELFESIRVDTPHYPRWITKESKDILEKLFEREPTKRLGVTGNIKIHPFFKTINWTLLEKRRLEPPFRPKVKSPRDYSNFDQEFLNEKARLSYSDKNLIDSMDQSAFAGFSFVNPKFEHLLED
Calcium/calmodulin-dependent protein kinase type II subunit alpha (Homo sapiens), sequence (Q9UQM7 whole entry, the tested form may be a part): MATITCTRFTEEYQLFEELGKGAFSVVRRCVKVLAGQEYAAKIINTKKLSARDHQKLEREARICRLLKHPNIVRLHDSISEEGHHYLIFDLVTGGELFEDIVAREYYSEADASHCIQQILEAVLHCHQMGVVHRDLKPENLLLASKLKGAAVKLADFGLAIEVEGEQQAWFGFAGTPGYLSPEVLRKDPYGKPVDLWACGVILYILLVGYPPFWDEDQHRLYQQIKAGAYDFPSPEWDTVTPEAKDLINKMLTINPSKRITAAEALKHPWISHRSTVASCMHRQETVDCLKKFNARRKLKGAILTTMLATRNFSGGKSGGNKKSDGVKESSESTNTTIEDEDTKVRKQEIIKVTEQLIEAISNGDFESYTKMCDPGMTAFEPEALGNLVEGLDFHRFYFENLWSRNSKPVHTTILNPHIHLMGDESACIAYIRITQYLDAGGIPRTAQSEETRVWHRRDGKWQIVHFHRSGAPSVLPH

Work on CC[C@@H](N)CNc1ccnc(-c2cc(-c3cnn(C)c3)ccc2O)n1 yielded an IC50 [1] of 1 µM, an IC50 (HCT-116) of 1.7 µM and an IC50 (CAPAN-1) of 1.8 µM. For the same compound, the IC50 (Z-138) was 0.7 µM, the IC50 (K562) was 2.2 µM and the IC50 (HL-60) was 1 µM. It also gave an IC50 (NCI-H460) of 1.9 µM, an IC50 [2] of 16 nM and an IC50 [3] of 9 nM. The IC50 (LN-229) was 0.6 µM.
Nc1ncnc2c1c(-c1c[nH]c3ccccc13)nn2CC1CCNCC1 showed an IC50 [1] of 42.7 µM, an IC50 (HCT-116) of over 100 µM and an IC50 (CAPAN-1) of 40.7 µM. For the same compound, the IC50 (Z-138) was 35.3 µM, the Activity (PANC-1 [4]) was “inactive” and the IC50 (K562) was over 100 µM. The IC50 (HL-60) was 17.9 µM, the IC50 (NCI-H460) was over 95.8 µM and the IC50 (LN-229) was 80.6 µM.
For CC(C)(C)n1nc(Cc2cccc3ccccc23)c2c(N)ncnc21, the IC50 [1] was over 26.1 µM, the IC50 (HCT-116) was over 100 µM and the IC50 (CAPAN-1) was 23 µM. For the same compound, the IC50 (Z-138) was over 23.7 µM, the IC50 (K562) was over 36.3 µM and the IC50 (HL-60) was 24.1 µM. The IC50 (NCI-H460) was over 100 µM, the IC50 [2] was 1010 nM and the IC50 [5] was 616 nM. It also gave an IC50 [3] of 786 nM and an IC50 (LN-229) of over 100 µM.
CCOc1ccc2cc(-c3nn(CC4CCN(C)CC4)c4ncnc(N)c34)ccc2n1 showed an IC50 [1] of 35.5 µM, an IC50 (HCT-116) of over 55.2 µM and an IC50 (CAPAN-1) of over 100 µM. For the same compound, the IC50 (Z-138) was 30.4 µM, the IC50 (K562) was over 100 µM and the IC50 (HL-60) was over 100 µM. For the same compound, the IC50 (NCI-H460) was over 100 µM and the IC50 (LN-229) was 45.2 µM.
CC(C)(CO)Cn1nc(-c2c[nH]c3ccccc23)c2c(N)ncnc21 gave an IC50 [1] of 13.1 µM, an IC50 (HCT-116) of 13.4 µM and an IC50 (CAPAN-1) of 4.7 µM. For the same compound, the IC50 (Z-138) was 19.6 µM, the IC50 (K562) was 12 µM and the IC50 (HL-60) was 27.6 µM. It also gave an IC50 (NCI-H460) of 14 µM and an IC50 (LN-229) of 52.6 µM.
Cn1cc(-c2nn(C(C)(C)C)c3ncnc(N)c23)c2ccccc21 gave an IC50 [1] of over 41.4 µM, an IC50 (HCT-116) of 63 µM and an IC50 (CAPAN-1) of 21.3 µM. The IC50 (Z-138) was over 38.2 µM, the IC50 (K562) was over 33.7 µM and the IC50 (HL-60) was over 25.6 µM. The IC50 (NCI-H460) was 73.9 µM and the IC50 (LN-229) was over 78.3 µM.
For CC(C)(C)n1nc(-c2c[nH]c3ccccc23)c2c(N)ncnc21, the IC50 [1] was 9.8 µM, the Activity (PANC-1 [6]) was “Active” and the IC50 (HCT-116) was 2.5 µM. For the same compound, the IC50 (CAPAN-1) was 1.6 µM, the IC50 (Z-138) was 9.7 µM and the IC50 (K562) was 3.7 µM. For the same compound, the IC50 (HL-60) was 7.8 µM, the IC50 (NCI-H460) was 4 µM and the inhibition [7] was “inactive”. For the same compound, the IC50 [2] was 108 nM, the inhibition [8] was “inactive” and the IC50 [5] was 108 nM. The IC50 [3] was 94 nM and the IC50 (LN-229) was 39.2 µM.
